The source made the active and inactive calls. The calls are words filed in the database; no cut-off is given here.
Assays:
[1] = molecular target: T1, C-X-C chemokine receptor type 3 (Homo sapiens) (UniProt P49682); experiment: Negative allosteric modulation of PK1-tagged CXCR3 (unknown origin) expressed in HEK293T cells co-expressing beta-arrestin/beta-Gal enzyme chimera assessed as inhibition of CXCL11-induced beta-arrestin recruitment at 10 uM after 4 hrs by chemiluminescence based beta-galactosidase reporter gene assay relative to control; assay type: functional, cell-based
T1 sequence (whole entry): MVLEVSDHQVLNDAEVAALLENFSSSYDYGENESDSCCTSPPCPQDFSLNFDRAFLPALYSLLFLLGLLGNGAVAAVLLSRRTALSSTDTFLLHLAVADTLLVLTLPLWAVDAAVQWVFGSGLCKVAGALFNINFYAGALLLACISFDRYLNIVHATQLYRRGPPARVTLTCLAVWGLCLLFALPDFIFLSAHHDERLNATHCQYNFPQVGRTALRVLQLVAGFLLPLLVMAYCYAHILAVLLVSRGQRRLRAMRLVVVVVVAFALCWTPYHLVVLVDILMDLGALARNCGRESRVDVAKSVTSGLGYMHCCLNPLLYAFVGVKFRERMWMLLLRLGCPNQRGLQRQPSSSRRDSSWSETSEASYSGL
In short: (§1)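 PathHunter β-arrestin 2 recruitment at CXCR3 by β-gal fragment complementation, chemiluminescent read-out, compounds at 10 µM. Inhibition mode is scaled between CXCL11 50 nM (100%) and (±)-NBI-74330 10 µM (full inhibition). Agonism tested without chemokine. Mean ± S.E.M., three experiments in triplicate.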

[2] = molecular target: T1, C-X-C chemokine receptor type 3 (Homo sapiens); experiment: Agonist activity at PK1-tagged CXCR3 (unknown origin) expressed in HEK293T cells co-expressing beta-arrestin/beta-Gal enzyme chimera assessed as beta-arrestin recruitment at 10 uM after 4 hrs by chemiluminescence based beta-galactosidase reporter gene assay; assay type: functional, cell-based; in short: as §1
[3] = molecular target: T1, C-X-C chemokine receptor type 3 (Homo sapiens); experiment: Negative allosteric modulation of CXCR3 (unknown origin) expressed in HEK293T cells assessed as inhibition of CXCL11-induced reduction in forskolin-mediated cAMP accumulation at 10 uM after 20 mins by BRET assay relative to control; assay type: functional, cell-based
In short: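 CXCR3 antagonism in whole-cell BRET cAMP assay, compounds at 10 µM. NetBRET signal expressed as percent, scaled between CXCL11 50 nM (100%) and cRAMX3 10 µM (0%). Mean ± S.E.M. of three experiments in triplicate.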

[4] = molecular target: T1, C-X-C chemokine receptor type 3 (Homo sapiens); experiment: Agonist activity at CXCR3 (unknown origin) expressed in HEK293T cells assessed as inhibition of forskolin-mediated cAMP accumulation at 10 uM after 20 mins by BRET assay; assay type: functional, cell-based
[5] = molecular target: T1, C-X-C chemokine receptor type 3 (Homo sapiens); experiment: Negative allosteric modulation of CXCR3 in human PBMC assessed as inhibition of CXCL11-induced migration at 30 uM preincubated for 1 hr followed by CXCL11 addition measured after 3 hrs by flow cytometry based transwell assay relative to control; assay type: functional, cell-based
In short: (§2)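 Human PBMCs, CXCR3 expression confirmed by flow cytometry, pre-treated with compound (30 or 150 µM) then allowed to migrate toward CXCL11 in a transwell. Cells in the lower chamber counted by flow cytometry (60 s counts). Mean ± SD of four independent experiments; unpaired t test.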

[6] = molecular target: T1, C-X-C chemokine receptor type 3 (Homo sapiens); experiment: Negative allosteric modulation of CXCR3 in human PBMC assessed as inhibition of CXCL11-induced migration at 150 uM preincubated for 1 hr followed by CXCL11 addition measured after 3 hrs by flow cytometry based transwell assay relative to control; assay type: functional, cell-based; in short: as §2
[7] = molecular target: T2, C-X-C chemokine receptor type 4 (Homo sapiens, UniProt P61073); experiment: Positive allosteric modulation of CXCR4 (unknown origin) expressed in HEK293T cells assessed as increase in CXCL12-induced reduction in forskolin-mediated cAMP accumulation at 10 uM after 20 mins by BRET assay relative to control; assay type: functional, cell-based; parameters: scale not given: the % may be the effect or the level left
T2 sequence (P61073 whole entry): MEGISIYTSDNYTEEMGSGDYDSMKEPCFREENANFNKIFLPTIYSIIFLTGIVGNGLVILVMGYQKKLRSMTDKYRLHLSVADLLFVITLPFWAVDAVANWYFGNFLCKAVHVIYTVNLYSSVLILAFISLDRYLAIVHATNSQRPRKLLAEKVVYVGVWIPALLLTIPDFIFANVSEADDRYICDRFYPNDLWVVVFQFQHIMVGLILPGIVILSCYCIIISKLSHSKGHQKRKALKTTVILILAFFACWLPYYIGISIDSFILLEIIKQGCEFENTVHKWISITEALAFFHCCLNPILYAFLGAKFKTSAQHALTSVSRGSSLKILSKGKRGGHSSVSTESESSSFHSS

[8] = molecular target: T2, C-X-C chemokine receptor type 4; experiment: Negative allosteric modulation of CXCR4 (unknown origin) expressed in HEK293T cells assessed as inhibition of CXCL12-induced reduction in forskolin-mediated cAMP accumulation after 20 mins by BRET assay; assay type: functional, cell-based
In short: (§3)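 Dose-response in CXCR4 BRET cAMP assay with CXCL12 at 20 nM, IT1t as reference. Analysis uses ternary complex allosteric model; where signal-to-noise was poor, nonlinear regression with Hill slope fixed at 1 gave approximate pEC50. Three experiments in triplicate.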

[9] = molecular target: T2, C-X-C chemokine receptor type 4; experiment: Agonist activity at CXCR4 (unknown origin) expressed in HEK293T cells assessed as inhibition of forskolin-mediated cAMP accumulation at 10 uM after 20 mins by BRET assay; assay type: functional, cell-based
In short: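 Agonism screen in BRET-based cAMP assay, compounds at 10 µM applied without chemokine. For CXCR4, CXCL12 at 20 nM serves as positive control. Mean of three experiments, each in triplicate.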

[10] = molecular target: T1, C-X-C chemokine receptor type 3 (Homo sapiens); experiment: Positive allosteric modulation of PK1-tagged CXCR3 (unknown origin) expressed in HEK293T cells co-expressing beta-arrestin/beta-Gal enzyme chimera assessed as increase in CXCL11-induced beta-arrestin recruitment at 10 uM after 4 hrs by chemiluminescence based beta-galactosidase reporter gene assay; assay type: functional, cell-based; in short: as §1
[11] = molecular target: T1, C-X-C chemokine receptor type 3 (Homo sapiens); experiment: Negative allosteric modulation of CXCR3 (unknown origin) expressed in HEK293T cells assessed as inhibition of CXCL11-induced reduction in forskolin-mediated cAMP accumulation after 20 mins by BRET assay; assay type: functional, cell-based
In short: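 CXCR3 dose-response in BRET cAMP assay against CXCL11 at 50 nM, cRAMX3 as reference. Data fitted with a ternary complex allosteric model to give pKB and cooperativity α. Mean ± S.E.M., three experiments in triplicate.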

[12] = molecular target: T2, C-X-C chemokine receptor type 4; experiment: Negative allosteric modulation of CXCR4 (unknown origin) expressed in HEK293T cells assessed as inhibition of CXCL12-induced reduction in forskolin-mediated cAMP accumulation at 10 uM after 20 mins by BRET assay relative to control; assay type: functional, cell-based
In short: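 CXCR4 antagonism in BRET cAMP assay, compounds at 10 µM. NetBRET expressed as percent, scaled between CXCL12 20 nM (100%) and IT1t 10 µM (0%). Mean ± S.E.M. of three experiments in triplicate.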

[13] = molecular target: T2, C-X-C chemokine receptor type 4; experiment: Negative allosteric modulation of CXCR4 in human CD4+ T cells assessed as inhibition of CXCL12-induced migration at 150 uM preincubated for 1 hr followed by CXCL12 addition measured after 3 hrs by flow cytometry based transwell assay relative to control; assay type: functional, cell-based
In short: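 Isolated human CD4+ T cells, CXCR4 expression checked by flow cytometry, pre-treated with compound at 150 µM, then transwell migration toward CXCL12. Migrated cells in the lower chamber counted by flow cytometry over 60 s. Mean ± SD of four independent experiments; unpaired t test.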

[14] = molecular target: T2, C-X-C chemokine receptor type 4; experiment: Agonist activity at CXCR4 (unknown origin) expressed in HEK293T cells assessed as inhibition of forskolin-mediated cAMP accumulation after 20 mins by BRET assay; assay type: functional, cell-based; in short: as §3
[15] = molecular target: T1, C-X-C chemokine receptor type 3 (Homo sapiens); experiment: Negative allosteric modulation of CXCR3 (unknown origin) expressed in HEK293 cell membranes assessed as inhibition of CXCL11-induced [35S]GTPgammaS binding preincubated for 30 mins followed by [35S]GTPgammaS addition measured after 30 mins; assay type: functional
[16] = molecular target: T2, C-X-C chemokine receptor type 4; experiment: Negative allosteric modulation of CXCR4 (unknown origin) expressed in HEK293 cell membranes assessed as inhibition of CXCL12-induced [35S]GTPgammaS binding preincubated for 30 mins followed by [35S]GTPgammaS addition measured after 30 mins; assay type: functional

SMILES	inhibition [1]	Activity [2]	inhibition [3]	inhibition [4]	pKb [8]	Activity [10]	inhibition [12]	also measured
CCOc1ccc(-n2c(C(C)N(Cc3cccnc3)C(=O)Cc3ccc(F)c(C(F)(F)F)c3)nc3ncccc3c2=O)cc1 (racemic)	100%							
O=C(NC1CCN(Cc2ccc(F)c(F)c2)CC1)c1ccc(-n2cccn2)nc1		inactive	> 50%	inactive				inhibition [5]: > 10%; inhibition [6]: > 20%
CC1(C)CN2C(CS/C(=N\C3CCCCC3)NC3CCCCC3)=CSC2=N1					8.54			Activity [7]: 100%
CCOc1ccc(-n2c(C(C)N(CC3CCN(C)CC3)C(=O)Cc3ccc(F)c(C(F)(F)F)c3)nc3ncccc3c2=O)cc1 (stereo not given)			100%					pKb [11]: 7.33
O=C(c1ccc(-n2cccn2)nc1)N1CCC(N(Cc2ccccc2)Cc2ccc(Cl)c(Cl)c2)CC1		inactive	> 50%	inactive				inhibition [5]: > 10%; inhibition [6]: > 20%
O=C(c1ccc(-n2cccn2)nc1)N1CCC(N(Cc2ccccc2)Cc2ccccc2)CC1	≥ 20%	inactive		inactive				
O=C(c1ccc(-n2cccn2)nc1)N1CCN(Cc2ccc(Cl)c(Cl)c2)CC1					6.5	inactive	> 50%	inhibition [13]: > 80%
O=C(c1ccc(-n2cccn2)nc1)N1CCC(N(Cc2ccccc2)Cc2ccc(Cl)cc2)CC1	≥ 20%	inactive		inactive				
COc1ccc(CN2CCN(C(=O)c3ccc(-n4cccn4)nc3)CC2)cc1			> 60%		6.09	inactive	> 50%	pKb [11]: 6.15; inhibition [5]: > 10%; inhibition [6]: > 20%; inhibition [13]: > 80%
COc1ccc(CN(Cc2ccccc2)C2CCN(C(=O)c3ccc(-n4cccn4)nc3)CC2)cc1	≥ 20%	inactive		inactive	5.83	inactive	> 50%	inhibition [13]: 100%
O=C(c1ccc(-n2cccn2)nc1)N1CCC(NCc2ccccc2)CC1		inactive		inactive		inactive		Activity [7]: Active; inhibition [9]: Active; EC50 [14]: 5.89 µM
O=C(c1ccc(-n2cccn2)nc1)N1CCC(N(Cc2ccccc2)Cc2ccc(F)c(F)c2)CC1	≥ 20%	inactive		inactive				

More lines, main results first:

inhibition [1]	Activity [2]	inhibition [3]	inhibition [4]	pKb [8]	Activity [10]	inhibition [12]	SMILES	also measured
				4.64	inactive		O=C(NCCCNc1ccc(Cl)cc1)c1ccc(-n2cccn2)nc1	inhibition [9]: Active
				6.04	inactive	> 50%	O=C(NCCCN(Cc1ccccc1)c1ccccc1)c1ccc(-n2cccn2)nc1	inhibition [13]: > 80%
	inactive	> 50%	inactive	5.6	inactive		O=C(NC1CCN(Cc2ccc(Cl)cc2)CC1)c1ccc(-n2cccn2)nc1	inhibition [9]: Active; inhibition [5]: 80%; inhibition [6]: 80%
inactive		> 60%					O=C(c1ccc(-n2cccn2)nc1)N1CCN(Cc2ccc(Cl)cc2)CC1	pKb [11]: 6.35; inhibition [5]: > 10%; inhibition [6]: > 20%
					inactive		O=C(NCCCNc1ccccc1)c1ccc(-n2cccn2)nc1	inhibition [9]: Active; EC50 [14]: 9.55 µM
				6.13	inactive	> 50%	O=C(NCCCN(CCc1ccccc1)c1ccccc1)c1ccc(-n2cccn2)nc1	inhibition [13]: > 80%
		inactive				inactive	CCN(CCCNC(=O)c1ccc(-n2cccn2)nc1)c1ccccc1	pKb [15]: 8.82; pKb [16]: 8.72

Reference: ChEMBL document CHEMBL4152266, “Insight into structural requirements for selective and/or dual CXCR3 and CXCR4 allosteric modulators” (Eur J Med Chem, 2018)
